Measured values pooled from the literature.
Lines come from different studies, so protocols differ.
IKBKB: Inhibitor of nuclear factor kappa-B kinase subunit beta (IKBKB, Homo sapiens, UniProt O14920)
AChE: AChE (Phlebotomus papatasi, UniProt M1F887)
M-phase phosphoprotein 8 chromodomain: M-phase phosphoprotein 8, chromodomain (Homo sapiens, UniProt Q99549)
HTR1A: 5-hydroxytryptamine receptor 1A (HTR1A, Homo sapiens, UniProt P08908)

COCCOCOc1cc(OCc2cc(F)cc(F)c2)c(C(=O)/C=C/c2ccc(C(=O)O)cc2)cc1C12CC3CC(CC(C3)C1)C2
IC50 (IKBKB; enzyme activity; inhibitor; TR-FRET): 1830 nM

CNC(=O)Oc1cccc2c1OC(C)(C)C2
IC50 (AChE; enzyme activity; inhibitor): 8 nM

COCCOCOc1cc(OCc2ccc(Br)cc2)c(C(=O)/C=C/c2ccc(C(=O)O)cc2)cc1C12CC3CC(CC(C3)C1)C2
IC50 (IKBKB; enzyme activity; inhibitor; TR-FRET): 2730 nM

CCN(CCCC[C@H](NC(=O)[C@H](Cc1ccccc1)NC(=O)[C@H](C)NC(=O)[C@H](Cc1ccccc1)NC(=O)c1cccnc1)C(=O)N[C@@H](CO)C(N)=O)C(C)C
IC50 (M-phase phosphoprotein 8 chromodomain; cell-free assay; TR-FRET): 550 nM

CNC(=O)Oc1cccc2c1OC(C)(C)O2
IC50 (AChE; enzyme activity; inhibitor): 15 nM

CC(CCc1ccccc1)NC(C)C(O)c1ccc(O)cc1 (centres unmarked)
IC50 (HTR1A; ligand displacement; radioligand): 3380 nM

CNC(=O)Oc1cccc2ccccc12
IC50 (AChE; enzyme activity; inhibitor): 167 nM

COc1ncccc1-c1cnn2ccc(N3CCN(C(=O)OC(C)C)CC3)nc12
IC50 (Alpha-2C adrenergic receptor (ADRA2C, Homo sapiens, UniProt P18825); cell-free assay): > 30000 nM

CCN(CCCC[C@H](NC(=O)[C@H](CC(C)C)NC(=O)[C@H](C)NC(=O)[C@H](Cc1ccccc1)NC(=O)c1ccc(N)c(Br)c1)C(=O)N[C@@H](CO)C(N)=O)C(C)C
IC50 (M-phase phosphoprotein 8 chromodomain; cell-free assay; TR-FRET): 400 nM

CCCCCNC(=N)N/N=C/c1c[nH]c2ccc(OC)cc12
IC50 (HTR1A; calcium signal; antagonist): 870 nM

CCN(CCCC[C@H](NC(=O)[C@H](CC(C)C)NC(=O)[C@H](C)NC(=O)[C@H](Cc1ccccc1)NC(=O)c1cccnc1)C(=O)N[C@@H](CO)C(N)=O)C(C)C
IC50 (M-phase phosphoprotein 8 chromodomain; cell-free assay; TR-FRET): 2200 nM

O=c1c2ccccc2[se]n1-c1ccccc1
IC50 (Leucine-rich repeat serine/threonine-protein kinase 2 (LRRK2, Homo sapiens, UniProt Q5S007); enzyme activity; inhibitor; radiometric): 2000 nM

O=C(CCCc1ccc(N(CCCl)CCCl)cc1)NCCC1CCN(CCOc2ccc(Oc3c(-c4ccc(O)cc4)sc4cc(O)ccc34)cc2)CC1
IC50 (Estrogen receptor (ESR1, Homo sapiens, UniProt P03372); ligand displacement; radioligand): 37 nM

CCN(CCCC[C@H](NC(=O)[C@H](CC(C)C)NC(=O)[C@H](C)NC(=O)[C@H](Cc1ccccc1)NC(=O)c1ccc(NC)cc1)C(=O)N[C@@H](CO)C(N)=O)C(C)C
IC50 (M-phase phosphoprotein 8 chromodomain; cell-free assay; TR-FRET): 4400 nM

C=C(C)[C@@H]1CCC(C)=C[C@H]1c1c(O)cc(CCCCC)cc1O
IC50 (G-protein coupled receptor 52 (GPR52, Homo sapiens, UniProt Q9Y2T5); cAMP; antagonist): 2450 nM

CCOP(=O)(OCC)Oc1ccc2c(C)c(Cl)c(=O)oc2c1
IC50 (AChE; enzyme activity; inhibitor): 430 nM

CCN(CCCC[C@H](NC(=O)[C@H](CC(C)C)NC(=O)[C@H](C)NC(=O)[C@H](Cc1ccccc1)NC(=O)c1ccc(N)cc1)C(=O)N[C@@H](CO)C(N)=O)C(C)C
IC50 (M-phase phosphoprotein 8 chromodomain; cell-free assay; TR-FRET): 1800 nM
